ChEMBL document CHEMBL1255409, “In vitro activity of ceftaroline against 623 diverse strains of anaerobic bacteria” (2010)
Converted amounts (≈) assume the structure as drawn.

Key:
[1] = test system: Clostridium paraputrificum; assay: Antimicrobial activity against Clostridium paraputrificum under anaerobic conditions after 44 hrs by CLSI-M11-47 protocol based agar dilution method; format: functional
Summary of the method: (§1)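 Reference agar dilution per CLSI M11-A7 with plates made on test day. Clinical isolates were stored at −70°C in 20% skim milk, subcultured twice, and 48-h cell paste was suspended in brucella broth to 0.5 McFarland. About 10^5 CFU/spot was applied with a Steers replicator. Plates were incubated 44 h at 37°C anaerobically. MIC was the lowest concentration giving complete inhibition or marked growth reduction versus the drug-free control.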

Prevotella corporis = assay: Antimicrobial activity against Prevotella corporis under anaerobic conditions after 44 hrs by CLSI-M11-47 protocol based agar dilution method; format: functional
Summary of the method: (§2)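 Clinical isolates were stored at −70°C in 20% skim milk and identified phenotypically or by partial 16S rRNA sequencing. Each strain was subcultured twice from frozen stock. Cell paste from 48-h cultures was suspended in brucella broth to a 0.5 McFarland standard. About 10^5 CFU per spot were applied by Steers replicator to agar dilution plates prepared on the day of testing. Plates were incubated 44 h at 37°C in an anaerobic chamber. MIC was taken as the lowest concentration giving complete inhibition or marked reduction of growth versus the drug-free control.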

[2] = test system: Porphyromonas asaccharolytica; assay: Antimicrobial activity against Porphyromonas asaccharolyticus under anaerobic conditions after 44 hrs by CLSI-M11-47 protocol based agar dilution method; format: functional; summary of the method: as §2
Schaalia odontolytica = assay: Antimicrobial activity against Actinomyces odontolyticus under anaerobic conditions after 44 hrs by CLSI-M11-47 protocol based agar dilution method; format: functional; summary of the method: as §1
[3] = test system: Enterocloster clostridioformis; assay: Antimicrobial activity against Clostridium clostridioforme under anaerobic conditions after 44 hrs by CLSI-M11-47 protocol based agar dilution method; format: functional; summary of the method: as §1
Parabacteroides merdae = assay: Antimicrobial activity against Bacteroides merdae under anaerobic conditions after 44 hrs by CLSI-M11-47 protocol based agar dilution method; format: functional; summary of the method: as §1
Bacteroides fragilis [4] = assay: Antimicrobial activity against Bacteroides fragilis under anaerobic conditions after 44 hrs by CLSI-M11-47 protocol based agar dilution method; format: functional; summary of the method: as §1
[5] = test system: Fusobacterium necrophorum; assay: Antimicrobial activity against Fusobacterium necrophorum under anaerobic conditions after 44 hrs by CLSI-M11-47 protocol based agar dilution method; format: functional; summary of the method: as §1
Clostridium baratii = assay: Antimicrobial activity against Clostridium baratii under anaerobic conditions after 44 hrs by CLSI-M11-47 protocol based agar dilution method; format: functional
Gemella morbillorum = assay: Antimicrobial activity against Gemella morbillorum under anaerobic conditions after 44 hrs by CLSI-M11-47 protocol based agar dilution method; format: functional; summary of the method: as §2
Prevotella intermedia = assay: Antimicrobial activity against Prevotella intermedia under anaerobic conditions after 44 hrs by CLSI-M11-47 protocol based agar dilution method; format: functional; summary of the method: as §2
[6] = test system: Actinomyces neuii subsp. anitratus; assay: Antimicrobial activity against Actinomyces neuii subsp. anitratus under anaerobic conditions after 44 hrs by CLSI-M11-47 protocol based agar dilution method; format: functional, Winkia neuii subsp. anitrata; settings: Winkia neuii; summary of the method: as §1
Gemella sanguinis = assay: Antimicrobial activity against Gemella sanguinis under anaerobic conditions after 44 hrs by CLSI-M11-47 protocol based agar dilution method; format: functional; summary of the method: as §2
Prevotella oris = assay: Antimicrobial activity against Prevotella oris under anaerobic conditions after 44 hrs by CLSI-M11-47 protocol based agar dilution method; format: functional; settings: Segatella oris; summary of the method: as §2
Bacteroides fragilis [7] = assay: Antimicrobial activity against Bacteroides fragilis spp. under anaerobic conditions after 44 hrs by CLSI-M11-47 protocol based agar dilution method; format: functional; summary of the method: as §1
[8] = test system: Peptostreptococcus stomatis; assay: Antimicrobial activity against Peptostreptococcus stomatis under anaerobic conditions after 44 hrs by CLSI-M11-47 protocol based agar dilution method; format: functional; summary of the method: as §2
[9] = test system: Clostridium celerecrescens; assay: Antimicrobial activity against Clostridium celerecrescens under anaerobic conditions after 44 hrs by CLSI-M11-47 protocol based agar dilution method; format: functional; settings: Lacrimispora celerecrescens; summary of the method: as §1
Clostridium subterminale = assay: Antimicrobial activity against Clostridium subterminale under anaerobic conditions after 44 hrs by CLSI-M11-47 protocol based agar dilution method; format: functional; summary of the method: as §1
Clostridium perfringens = assay: Antimicrobial activity against Clostridium perfringens under anaerobic conditions after 44 hrs by CLSI-M11-47 protocol based agar dilution method; format: functional
Bacteroides ovatus = assay: Antimicrobial activity against Bacteroides ovatus under anaerobic conditions after 44 hrs by CLSI-M11-47 protocol based agar dilution method; format: functional; summary of the method: as §1
Clostridium butyricum = assay: Antimicrobial activity against Clostridium butyricum under anaerobic conditions after 44 hrs by CLSI-M11-47 protocol based agar dilution method; format: functional
Prevotella disiens = assay: Antimicrobial activity against Prevotella disiens under anaerobic conditions after 44 hrs by CLSI-M11-47 protocol based agar dilution method; format: functional; summary of the method: as §2
Anaerococcus = assay: Antimicrobial activity against Anaerococcus sp. under anaerobic conditions after 44 hrs by CLSI-M11-47 protocol based agar dilution method; format: functional; summary of the method: as §1
Prevotella buccae = assay: Antimicrobial activity against Prevotella buccae under anaerobic conditions after 44 hrs by CLSI-M11-47 protocol based agar dilution method; format: functional; settings: Segatella buccae; summary of the method: as §2
[10] = test system: Anaerococcus lactolyticus; assay: Antimicrobial activity against Anaerococcus lactolyticus under anaerobic conditions after 44 hrs by CLSI-M11-47 protocol based agar dilution method; format: functional; summary of the method: as §1
Prevotella tannerae = assay: Antimicrobial activity against Prevotella tannerae under anaerobic conditions after 44 hrs by CLSI-M11-47 protocol based agar dilution method; format: functional; settings: Alloprevotella tannerae; summary of the method: as §2
[11] = test system: Parabacteroides distasonis; assay: Antimicrobial activity against Bacteroides distasonis under anaerobic conditions after 44 hrs by CLSI-M11-47 protocol based agar dilution method; format: functional; summary of the method: as §1
Anaerococcus tetradius = assay: Antimicrobial activity against Anaerococcus tetradius under anaerobic conditions after 44 hrs by CLSI-M11-47 protocol based agar dilution method; format: functional; summary of the method: as §1
[12] = test system: Paeniclostridium sordellii; assay: Antimicrobial activity against Clostridium sordellii under anaerobic conditions after 44 hrs by CLSI-M11-47 protocol based agar dilution method; format: functional; settings: Paraclostridium sordellii; summary of the method: as §1
Clostridium symbiosum = assay: Antimicrobial activity against Clostridium symbiosum under anaerobic conditions after 44 hrs by CLSI-M11-47 protocol based agar dilution method; format: functional; summary of the method: as §1
Lacrimispora sphenoides = assay: Antimicrobial activity against Clostridium sphenoides under anaerobic conditions after 44 hrs by CLSI-M11-47 protocol based agar dilution method; format: functional; summary of the method: as §1
[13] = test system: Prevotella melaninogenica; assay: Antimicrobial activity against Prevotella melaninogenica under anaerobic conditions after 44 hrs by CLSI-M11-47 protocol based agar dilution method; format: functional; summary of the method: as §2

Compound: CCC[C@@H]1C[C@@H](C(=O)N[C@@H]([C@H]2O[C@H](SC)[C@H](O)[C@@H](O)[C@H]2O)[C@H](C)Cl)N(C)C1 [CLINDAMYCIN]
- MIC50 [1]: 2 µg/mL (≈ 4.71 µM)
- MIC90 [1]: 128 µg/mL (≈ 301 µM)
- MIC50 (Prevotella corporis): ≤ 0.03 µg/mL
- MIC90 (Prevotella corporis): 128 µg/mL (≈ 301 µM)
- MIC50 [2]: ≤ 0.03 µg/mL
- MIC90 [2]: > 128 µg/mL
- MIC50 (Schaalia odontolytica): 0.06 µg/mL (≈ 0.141 µM)
- MIC90 (Schaalia odontolytica): 128 µg/mL (≈ 301 µM)
- MIC50 [3]: 0.5 µg/mL (≈ 1.18 µM)
- MIC90 [3]: 2 µg/mL (≈ 4.71 µM)
- MIC50 (Parabacteroides merdae): 4 µg/mL (≈ 9.41 µM)
- MIC90 (Parabacteroides merdae): > 128 µg/mL
- MIC50 (Bacteroides fragilis [4]): 1 µg/mL (≈ 2.35 µM)
- MIC90 (Bacteroides fragilis [4]): 128 µg/mL (≈ 301 µM)
- MIC50 [5]: ≤ 0.03 µg/mL
- MIC90 [5]: 0.06 µg/mL (≈ 0.141 µM)
- MIC50 (Clostridium baratii): 2 µg/mL (≈ 4.71 µM)
- MIC90 (Clostridium baratii): 128 µg/mL (≈ 301 µM)
- MIC50 (Gemella morbillorum): 0.125 µg/mL (≈ 0.294 µM)
- MIC90 (Gemella morbillorum): 64 µg/mL (≈ 151 µM)
- MIC50 (Prevotella intermedia): ≤ 0.03 µg/mL
- MIC90 (Prevotella intermedia): 16 µg/mL (≈ 37.6 µM)
- MIC50 [6]: 0.06 µg/mL (≈ 0.141 µM)
- MIC90 [6]: 128 µg/mL (≈ 301 µM)
- MIC50 (Gemella sanguinis): 0.125 µg/mL (≈ 0.294 µM)
- MIC90 (Gemella sanguinis): 64 µg/mL (≈ 151 µM)
- MIC50 (Prevotella oris): ≤ 0.03 µg/mL
- MIC90 (Prevotella oris): 128 µg/mL (≈ 301 µM)
- MIC50 (Bacteroides fragilis [7]): 4 µg/mL (≈ 9.41 µM)
- MIC90 (Bacteroides fragilis [7]): > 128 µg/mL
- MIC50 [8]: ≤ 0.03 µg/mL
- MIC90 [8]: 0.25 µg/mL (≈ 0.588 µM)
- MIC50 [9]: 2 µg/mL (≈ 4.71 µM)
- MIC90 [9]: 128 µg/mL (≈ 301 µM)
- MIC50 (Clostridium subterminale): 2 µg/mL (≈ 4.71 µM)
- MIC90 (Clostridium subterminale): 128 µg/mL (≈ 301 µM)
- MIC50 (Clostridium perfringens): 0.25 µg/mL (≈ 0.588 µM)
- MIC90 (Clostridium perfringens): 1 µg/mL (≈ 2.35 µM)
- MIC50 (Bacteroides ovatus): 4 µg/mL (≈ 9.41 µM)
- MIC90 (Bacteroides ovatus): > 128 µg/mL
- MIC50 (Clostridium butyricum): 2 µg/mL (≈ 4.71 µM)
- MIC90 (Clostridium butyricum): 128 µg/mL (≈ 301 µM)
- MIC50 (Prevotella disiens): ≤ 0.03 µg/mL
- MIC90 (Prevotella disiens): 128 µg/mL (≈ 301 µM)
- MIC50 (Anaerococcus): 0.125 µg/mL (≈ 0.294 µM)
- MIC90 (Anaerococcus): 64 µg/mL (≈ 151 µM)
- MIC50 (Prevotella buccae): ≤ 0.03 µg/mL
- MIC90 (Prevotella buccae): > 128 µg/mL
- MIC50 [10]: 0.125 µg/mL (≈ 0.294 µM)
- MIC90 [10]: 64 µg/mL (≈ 151 µM)
- MIC50 (Prevotella tannerae): ≤ 0.03 µg/mL
- MIC90 (Prevotella tannerae): 128 µg/mL (≈ 301 µM)
- MIC50 [11]: 4 µg/mL (≈ 9.41 µM)
- MIC90 [11]: > 128 µg/mL
- MIC50 (Anaerococcus tetradius): 0.5 µg/mL (≈ 1.18 µM)
- MIC90 (Anaerococcus tetradius): 128 µg/mL (≈ 301 µM)
- MIC50 [12]: 2 µg/mL (≈ 4.71 µM)
- MIC90 [12]: 128 µg/mL (≈ 301 µM)
- MIC50 (Clostridium symbiosum): 2 µg/mL (≈ 4.71 µM)
- MIC90 (Clostridium symbiosum): 128 µg/mL (≈ 301 µM)
- MIC50 (Lacrimispora sphenoides): 2 µg/mL (≈ 4.71 µM)
- MIC90 (Lacrimispora sphenoides): 128 µg/mL (≈ 301 µM)
- MIC50 [13]: ≤ 0.03 µg/mL
- MIC90 [13]: > 128 µg/mL
